NR2E3 ag-1 – NR2E3 agonists in two-hybrid cells, primary screen, cell-based, luminescence, CHO-S, Gal4-NCOR/VP16-NR2E3; Photoreceptor-specific nuclear receptor (Homo sapiens), Q9Y5X4; luciferase; inhibition of corepressor binding, % at 3.98 µM; 0.35% of 360,000 active; AID 602229, 2012;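 active = inhibition above the mean of all tested compounds plus 3 SD, cut at about 70% in these data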;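 also: 0% = DMSO with NR2E3 transfected cells and 100% = cells lacking NR2E3 construct; higher means lower luciferase signal from less NR2E3 corepressor binding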
Rev-erbA mod – modulators of Rev-erb alpha DNA binding, primary screen, biochemical, FITC-DNA, fluorescence polarization, uHTS; Nuclear receptor subfamily 1 group D member 1 (Homo sapiens), P20393; Rev-erbα–FITC-DNA binding, 90 min; activity, % at 10 µM; 0.79% of 370,000 active;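 active = activity above about 14%, limit read from the data; passing the limit was not always enough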;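 also: 0% = DMSO wells with 35 nM protein and 100% = DMSO wells with 750 nM protein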
Target sequence (P20393 whole entry, looked up): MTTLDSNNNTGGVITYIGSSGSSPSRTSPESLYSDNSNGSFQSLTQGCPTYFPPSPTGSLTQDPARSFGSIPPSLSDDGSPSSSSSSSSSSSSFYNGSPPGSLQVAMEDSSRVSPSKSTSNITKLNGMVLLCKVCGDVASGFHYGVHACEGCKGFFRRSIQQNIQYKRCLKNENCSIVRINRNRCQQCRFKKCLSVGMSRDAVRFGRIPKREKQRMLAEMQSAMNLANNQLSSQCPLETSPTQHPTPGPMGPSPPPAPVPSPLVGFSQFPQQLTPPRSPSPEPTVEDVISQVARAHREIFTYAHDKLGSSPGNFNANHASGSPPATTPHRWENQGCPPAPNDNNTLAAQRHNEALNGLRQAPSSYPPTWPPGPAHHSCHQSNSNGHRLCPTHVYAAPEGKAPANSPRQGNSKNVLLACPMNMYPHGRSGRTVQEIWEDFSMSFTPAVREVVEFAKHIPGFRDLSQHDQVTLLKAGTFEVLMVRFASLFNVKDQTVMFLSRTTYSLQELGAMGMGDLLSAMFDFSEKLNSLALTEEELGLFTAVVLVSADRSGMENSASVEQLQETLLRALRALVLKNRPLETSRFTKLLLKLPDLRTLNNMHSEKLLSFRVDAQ
PG9 binder – binders of HIV-1 gp120 antibody PG9, primary screen, biochemical, TR-FRET; HIV-1 gp120 / PG9 antibody interaction; TR-FRET gp120-PG9 antibody binding; inhibition, % at 6.7 µM; 0.43% of 360,000 active; in the data active = inhibition above about 8.5%
NR2E3 ag-2 – inhibitors of NR2E3-RetCOR corepressor binding, primary screen, NR2E3 agonist project, biochemical, TR-FRET, GST-NR2E3, biotin-RetCOR; 1536-well; inhibition of corepressor binding, % at 4.78 µM; 0.12% of 320,000 active;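 active = percent inhibition above the cutoff of mean plus 3 SD of all tested compounds, set per screening campaign, cut at about 20% in these data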;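 also: 0% = DMSO wells and 100% = biotin wells as full block of FRET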
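Material: NR2E3–RetCOR corepressor complex | Quantity: 1.35 nM GST-tagged NR2E3 final | Schedule: 5 h at 4 °C | Replication: Singlicate compound wells | Reagent: RetCOR corepressor, biotinylated, 7 nM | Controls: Biotin wells as high control, 0.6% DMSO wells as low control | Signal: TR-FRET, Eu(K)-anti-GST donor, streptavidin-D2 acceptor, ex 340, em 617/671 nm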
NR2E3 ag conf – NR2E3 agonist confirmation in cells, cell-based, luminescence, CHO-S two-hybrid. shares compounds with NR2E3 ag-1. CHO-S mammalian two-hybrid NR2E3-NCOR, luciferase luminescence. inhibition, % at 3.98 µM. 51% of 2,300 active;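 active = average inhibition above a cutoff equal to the mean inhibition of all tested compounds plus one SD, cut at about 70% in these data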;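 also: 0% = DMSO in NR2E3 cells and 100% = DMSO in cells lacking NR2E3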
GAL4-VP16 luc – GAL4-VP16 reporter modulators, confirmation, counter-screen for NR2E3 agonist project, cell-based, luminescence, CHO-S, high throughput; shares compounds with NR2E3 ag-1; AID 624379, 2012; 29% of 2,300 active; inhibition, % at 3.98 µM; CHO-S GAL4-VP16 luciferase reporter;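 active = mean inhibition above a cutoff equal to the average over all tested compounds plus one standard deviation, cut at about 70% in these data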;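 also: luciferase from a UAS reporter driven by GAL4-VP16 transactivation; 0% = DMSO with VP16-transfected cells and 100% = DMSO with cells lacking VP16; higher means less reporter light so more repression of VP16 activity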
Active calls of the source: *; nt = no result shown. An excerpt weighted towards active compounds, which were near 1.4% of everything screened.

SMILES | NR2E3 ag-1 | Rev-erbA mod | PG9 binder | NR2E3 ag-2 | NR2E3 ag conf | GAL4-VP16 luc
Cc1ccc(S(=O)(=O)Nc2cc(C(=O)O)ccc2N2CCC(C)CC2)cc1C | nt | 11 | nt | nt | nt | nt
NC(=O)C(c1ccc(Cl)cc1)c1ccc(Sc2ccc(Cl)cc2)nn1 (stereo unspecified) | 65 | 0 | 2 | 6 | 87* | 71
CCCCOc1ccc(S(=O)(=O)Nc2cccnc2)cc1 | 94* | -2 | -2 | 3 | 90* | 74*
CN(C(=O)c1ccccc1OCC(=O)Nc1ccc(Br)cc1)c1ccccc1 | nt | -1 | nt | nt | nt | nt
Cc1cc(N2CCN(C(=O)c3cccs3)CC2)c(F)cc1[N+](=O)[O-] | 79* | -3 | -1 | 3 | 82* | 66
O=C(c1ccc(CSc2nc3ccncc3[nH]2)cc1)N1CCN(c2cccc(Cl)c2)CC1 | 88* | -1 | 0 | 2 | 98* | 69
CCc1nnc(NC(=O)c2ccc(OCc3c(C)noc3C)c(OC)c2)s1 | 9 | -4 | -2 | 2 | nt | nt
O=S(=O)(c1cc(C(F)(F)F)ccc1Cl)N1CCN(c2ncnc3ccccc23)CC1 | 99* | 9 | -3 | nt | 95* | 86*
OC[C@@H]1CN(Cc2ccc(-c3ccccc3)cc2)C[C@H](n2cnc3c(Nc4ccccc4)ncnc32)O1 | 50 | -3 | 0 | nt | 76* | 51
CCCCCCCCCCn1c2c(c(=N)c3c1CCC3)CCC2 | 99* | -10 | -1 | 1 | 100* | 97*
O=C1[C@H](CCC(O)c2ccc(F)cc2)[C@@H](c2ccc(O)cc2)N1c1ccc(F)cc1 (stereo partly specified) | nt | 0 | nt | nt | nt | nt
O=c1c(Br)ccc(Br)cc1Br | 71* | 2 | 0 | nt | 100* | 46
CC[C@H]1OC(=O)[C@H](C)[C@@H](O[C@H]2C[C@@](C)(OC)[C@@H](O)[C@H](C)O2)[C@H](C)[C@@H](O[C@@H]2O[C@H](C)C[C@H](N(C)C)[C@H]2O)[C@](C)(O)C[C@@H](C)/C(=N\OCOCCOC)[C@H](C)[C@@H](O)[C@]1(C)O | nt | -1 | nt | nt | nt | nt
CCCS(=O)(=O)c1cnc(C2COc3ccccc3O2)nc1N (stereo unspecified) | 56 | 4 | 0 | 1 | 43 | 12
CN1C(=O)C[C@@](C#N)(C(=O)NCc2ccccc2)[C@H]1c1ccccc1 | nt | -4 | nt | nt | nt | nt
O=C(Nc1ccc(F)cc1)Nc1cc(OCC(F)(F)F)cc(OCC(F)(F)F)c1 | 49 | 2 | 0 | -2 | 98* | 85*
COc1ccc(CCN(C)C(=O)Cc2ccc(-c3ccccc3)cc2)cc1OC | 85* | -9 | 1 | 2 | 85* | 60
COc1ccc(CN(C)S(=O)(=O)c2nnc(NC(=O)c3cccc(OC)c3)s2)cc1 | 19 | -4 | 1 | 4 | nt | nt
Cc1cc(NC(=O)CSc2ncnc3c2cnn3-c2ccccc2)no1 | -12 | 3 | 1 | 4 | nt | nt
Nc1ccc(S(=O)(=O)NNC(=O)C(=O)NNc2ccccc2)cc1 | 61 | -5 | -1 | 7 | 51 | 30
COC(=O)[C@]12C[C@H](CC(=O)N3CCSCC3)C(=O)N(Cc3ccc(Cl)cc3Cl)C1=C[C@H](COCc1ccccc1)O[C@@H]2C | nt | -7 | nt | nt | nt | nt
O=C(NC(=S)N1CCN(c2c(Cl)cccc2[N+](=O)[O-])CC1)c1cccs1 | 54 | 1 | 0 | 3 | 39 | 35
COc1cnc(-c2ccccn2)nc1Sc1ccccc1 | 94* | -6 | -1 | 5 | 35 | 1
Fc1cccc(CNc2ncnc3cc(Cl)ccc23)c1F | 83* | 6 | -1 | 0 | 64 | 53
CSc1ccccc1OCc1cc(C(=O)N2CCC(c3ccncc3)CC2)no1 | 101* | 3 | 0 | 2 | 93* | 79*
SMILES | NR2E3 ag-1 | Rev-erbA mod | PG9 binder | NR2E3 ag-2 | NR2E3 ag conf | GAL4-VP16 luc
O=C(CCC(=O)N1CCN(c2ccc(Cl)c(Cl)c2)CC1)c1ccccc1 | 91* | 3 | -1 | 1 | 96* | 76*
O=C(NCc1ccncc1)C(=O)N/N=C/c1ccc(OCc2ccccc2)cc1 | -34 | 3 | -14 | 0 | nt | nt
COc1ccc(-c2cc(C3CCN(c4cc(Cl)nc(N)n4)CC3)[nH]n2)cc1 | 26 | 0 | -2 | 2 | nt | nt
CNC[C@H](O)[C@@H](O)[C@H](O)[C@H](O)CO | nt | -5 | nt | nt | nt | nt
Cc1cc(C)c(S(=O)(=O)NCCc2ccncc2)c(C)c1 | 20 | -3 | -1 | 3 | nt | nt
c1ccc(-c2nc(NCc3ccco3)c3ccccc3n2)nc1 | 83* | -2 | -2 | 0 | 11 | -2
Cc1nc(N2CCN(C(=O)C3CC3)CC2)c2c3c(sc2n1)CC(C)CC3 (stereo unspecified) | nt | -2 | nt | nt | nt | nt
O=[N+]([O-])c1ccc(Sc2cccc3cccnc23)c([N+](=O)[O-])c1 | 78* | 4 | 0 | 2 | 12 | -24
Cc1ccc(S(=O)(=O)NCc2ccncc2)c(C)c1C | 80* | 1 | -2 | 3 | 94* | 85*
O=C(Nc1ccc(Cl)cc1)c1csc(COCCO)n1 | -60 | -6 | -2 | nt | nt | nt
CN(C(=O)COc1ccccc1C(=O)NCCOc1ccccc1)c1ccccc1 | 77* | -2 | 0 | 7 | 80* | 68
CCCCN(C)c1c(C)nc2ccc(C(=O)NCCOc3ccc(OC)cc3)cn12 | 49 | nt | nt | nt | 94* | 68
O=C(CC(Nc1ccc(Cl)cc1Cl)C(=O)O)c1ccccc1 (stereo unspecified) | 59 | -5 | 1 | 2 | 40 | 26
CCOC(=O)N1CCN(c2ncnc3c2[nH]c2ccc(OC)cc23)CC1 | 10 | -2 | -1 | 1 | nt | nt
CCOC(=O)CC[C@@]1(C(=O)OCC)C[C@@H](CC(=O)NCc2ccc(C)o2)C(=O)N2CCCC=C21 | nt | 5 | nt | nt | nt | nt
COC(=O)[C@]12C[C@H](CC(=O)NCC34CC5CC(CC(C5)C3)C4)C(=O)N(Cc3ccco3)C1=C[C@H](COCc1ccccc1)O[C@@H]2C | nt | 2 | nt | nt | nt | nt
Cc1cc(-c2nnc(SCC(=O)Nc3ccccc3C(F)(F)F)o2)c(C)n1-c1ccccc1 | 50 | 5 | 0 | -1 | 29 | -8
COc1ccc(CNC(=O)c2cccc3c(-c4cnn(C)c4)coc23)cc1OC | 63 | 11 | 0 | nt | 41 | 34
Cc1cccc(C(=O)OCc2cc(=O)oc3c(C)c(C)ccc23)c1O | 4 | nt | nt | 3 | nt | nt
O=c1c2cnn(-c3ccccc3)c2nc(-c2cccs2)n1-c1cccc(Cl)c1 | -9 | 3 | -2 | 2 | nt | nt
CC(NC(=S)NC1CCCCC1)c1ccccc1 (stereo unspecified) | -16 | -2 | -3 | 0 | nt | nt
COc1ccc(Cl)cc1C(=O)CSc1nnnn1C1CCCC1 | -2 | -1 | -3 | 3 | nt | nt

Bioassay records: PubChem BioAssay, several laboratories
